This passage reports Ke, IC50 and Ki results from ChEMBL document CHEMBL1140138, “Novel opioid peptide derived antagonists containing (2S)-2-methyl-3-(2,6-dimethyl-4-carbamoylphenyl)propanoic acid [(2S)-Mdcp]” (J Med Chem, 2008).

Test [1] has as its target Mu-type opioid receptor (Cavia porcellus) (UniProt P97266). Briefly: (§1) Antagonist activity against mu opioid receptor in guinea pig ileum assessed as effect on TAPP-induced response. In kind it is functional, tissue-based. An outline of the steps: (§2)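 Isolated tissue bioassays: mu and kappa antagonism measured in guinea pig ileum, delta antagonism in mouse vas deferens. Antagonist potency expressed as Ke (nM).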

The target in test [2] is Delta-type opioid receptor (Mus musculus) (UniProt P32300). Nature of the test: (§3) Antagonist activity against delta opioid receptor in mouse vas deference assessed as effect on DPDPE-induced response. In kind it is functional. An outline of the steps:
as §2

Test [3] addresses Kappa-type opioid receptor (Cavia porcellus) (UniProt P41144). Briefly: Antagonist activity against kappa opioid receptor in guinea pig ileum assessed as effect on U50488-induced response. The format is functional, tissue-based. An outline of the steps: as §2
Test [4] deals with Mu-type opioid receptor (Cavia porcellus, UniProt P97266). Described as §1. The format is functional, tissue-based. Put shortly: as §2
Chain of Mu-type opioid receptor (Cavia porcellus, UniProt P97266) (P97266 whole entry): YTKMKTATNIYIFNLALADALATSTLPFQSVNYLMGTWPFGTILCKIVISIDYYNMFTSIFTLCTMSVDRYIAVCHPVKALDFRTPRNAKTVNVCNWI
Test [5] concerns the target Delta-type opioid receptor (Mus musculus, UniProt P32300). The test is described as §3. The format is functional. An outline of the steps: as §2
For test [6], the target named is Kappa-type opioid receptor (Cavia porcellus, UniProt P41144). Nature of the test: Displacement of [3H]U69593 from kappa opioid receptor in guinea pig brain membrane. In kind it is cell membranes. A general note: Displacement assays read how much labelled ligand stays bound in the presence of the test substance.
Chain of Kappa-type opioid receptor (P41144 whole entry): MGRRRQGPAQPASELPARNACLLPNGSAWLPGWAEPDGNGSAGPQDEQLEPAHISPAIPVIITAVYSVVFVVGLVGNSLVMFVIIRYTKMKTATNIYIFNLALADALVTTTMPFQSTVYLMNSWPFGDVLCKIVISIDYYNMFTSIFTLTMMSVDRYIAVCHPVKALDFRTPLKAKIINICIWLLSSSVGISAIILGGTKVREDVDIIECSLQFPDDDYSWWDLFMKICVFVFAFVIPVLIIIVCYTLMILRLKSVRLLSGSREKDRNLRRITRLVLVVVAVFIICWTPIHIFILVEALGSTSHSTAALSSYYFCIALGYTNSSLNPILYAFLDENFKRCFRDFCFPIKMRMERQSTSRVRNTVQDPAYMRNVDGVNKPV
Test [7] has as its target Delta-type opioid receptor (Rattus norvegicus, UniProt P33533). Nature of the test: Displacement of [3H]DSLET from delta opioid receptor in rat brain membrane. In kind it is cell membranes. An outline of the steps: (§4)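 Opioid receptor binding in rat brain membrane preparations. Affinity expressed as Ki (nM).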
The target in test [8] is Mu-type opioid receptor (Rattus norvegicus, UniProt P33535). Nature of the test: Displacement of [3H]DAMGO from mu opioid receptor in rat brain membrane. In kind it is cell membranes. An outline of the steps: as §4
Chain of Mu-type opioid receptor (Rattus norvegicus, UniProt P33535) (P33535 whole entry): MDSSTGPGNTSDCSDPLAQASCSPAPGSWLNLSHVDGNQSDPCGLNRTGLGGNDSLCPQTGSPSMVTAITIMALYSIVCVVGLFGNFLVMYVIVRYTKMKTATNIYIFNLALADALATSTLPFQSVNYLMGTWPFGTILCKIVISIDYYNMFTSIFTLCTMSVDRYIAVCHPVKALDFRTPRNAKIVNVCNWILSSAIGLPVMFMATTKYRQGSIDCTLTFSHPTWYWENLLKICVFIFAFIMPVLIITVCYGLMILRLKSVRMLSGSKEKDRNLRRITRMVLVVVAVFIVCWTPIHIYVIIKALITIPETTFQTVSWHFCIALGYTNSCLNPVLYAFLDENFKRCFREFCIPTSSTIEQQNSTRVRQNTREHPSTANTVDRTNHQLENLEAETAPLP

Bridge positions count the residues as written; N and C are the ends. Square brackets hold non-standard residues; d marks the D form. Peptide text beside a SMILES is read from it. * marks the point of attachment. Phe(4-NO2) = N[C@@H](Cc1ccc([N+](=O)[O-])cc1)C(=O)O; X1 = Cc1cc(C(N)=O)cc(C)c1C[C@H](C)C(=O)*; Phe(4-F) = N[C@@H](Cc1ccc(F)cc1)C(=O)O; d2Nal = N[C@H](Cc1ccc2ccccc2c1)C(=O)O; Dmt = Cc1cc(O)cc(C)c1C[C@H](N)C(=O)O; dPen = CC(C)(S)[C@@H](N)C(=O)O; Pen = CC(C)(S)[C@H](N)C(=O)O; Sar = CNCC(=O)O

Chain of Delta-type opioid receptor (Mus musculus) (P32300 whole entry): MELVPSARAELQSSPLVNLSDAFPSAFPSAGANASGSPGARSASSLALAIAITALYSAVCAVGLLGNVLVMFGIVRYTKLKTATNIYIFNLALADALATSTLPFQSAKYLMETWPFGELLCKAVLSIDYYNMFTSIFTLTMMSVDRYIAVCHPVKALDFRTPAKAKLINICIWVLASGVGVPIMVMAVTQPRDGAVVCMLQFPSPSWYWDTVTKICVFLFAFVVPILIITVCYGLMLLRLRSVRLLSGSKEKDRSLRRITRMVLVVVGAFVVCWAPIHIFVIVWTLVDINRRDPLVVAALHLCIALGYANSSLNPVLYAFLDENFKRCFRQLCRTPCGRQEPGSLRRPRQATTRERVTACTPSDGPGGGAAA
Chain of Mu-type opioid receptor (Cavia porcellus) (P97266 whole entry): as the sequence (P97266 whole entry) above
Chain of Kappa-type opioid receptor (Cavia porcellus) (P41144 whole entry): as the sequence (P41144 whole entry) above
Chain of Delta-type opioid receptor (Rattus norvegicus, UniProt P33533) (P33533 whole entry): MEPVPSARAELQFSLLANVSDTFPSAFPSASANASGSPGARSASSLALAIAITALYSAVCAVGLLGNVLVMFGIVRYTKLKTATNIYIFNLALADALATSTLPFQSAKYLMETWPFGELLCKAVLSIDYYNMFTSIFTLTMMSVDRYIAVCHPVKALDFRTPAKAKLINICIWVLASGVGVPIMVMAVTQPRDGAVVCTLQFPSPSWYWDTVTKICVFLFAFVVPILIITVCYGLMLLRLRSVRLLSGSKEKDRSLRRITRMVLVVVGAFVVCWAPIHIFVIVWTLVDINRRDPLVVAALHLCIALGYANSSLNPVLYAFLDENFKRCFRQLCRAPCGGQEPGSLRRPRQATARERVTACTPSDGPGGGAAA
Chain of Delta-type opioid receptor (Mus musculus, UniProt P32300) (P32300 whole entry): as the sequence (P32300 whole entry) above

In the case of `Cc1cc(C(N)=O)cc(C)c1C[C@H](C)C(=O)N[C@@H]1CSSC[C@H](C(N)=O)NC(=O)[C@H](Cc2ccc([N+](=O)[O-])cc2)NC(=O)CNC1=O` (X1-[dC]G[Phe(4-NO2)][dC]-NH2; disulfide 1-4), the Ke in test [1] worked out at 1.24 nM; in test [2], 9.78 nM; in test [3], 18.9 nM.

`C[C@@H](O)[C@H](NC(=O)[C@H]1NC(=O)[C@H]([C@@H](C)O)NC(=O)[C@H](CCCN)NC(=O)[C@@H](Cc2c[nH]c3ccccc23)NC(=O)[C@H](Cc2ccc(O)cc2)NC(=O)[C@@H](NC(=O)[C@H](N)Cc2ccccc2)CSSC1(C)C)C(N)=O`: at Mu-type opioid receptor [4], the IC50 was 2.8 nM.

With `Cc1cc(O)cc(C)c1C[C@H](N)C(=O)N1CCC[C@H]1C(=O)N[C@@H](Cc1ccccc1)C(=O)N[C@H](Cc1ccc2ccccc2c1)C(N)=O` [ANTANAL-2] (H-[Dmt]PF[d2Nal]-NH2), on Mu-type opioid receptor [4], the Ki amounted to 1.52 nM.

On to `Cc1cc(O)cc(C)c1CCC(=O)N[C@@H]1CCCCNC(=O)NC[C@@H](C(N)=O)NC(=O)[C@H](Cc2ccccc2)NC(=O)CNC1=O`, for which the values for the Ki (at Mu-type opioid receptor [4]; in test [5]) were 15.5 nM and 273 nM, respectively.

With `Cc1cc(O)cc(C)c1C[C@H](C)C(=O)N[C@H]1C(=O)NCC(=O)N[C@@H](Cc2ccc(F)cc2)C(=O)N[C@H](C(=O)N[C@@H](Cc2ccccc2)C(=O)O)C(C)(C)SSC1(C)C`, the Ki in test [6] worked out at 3710 nM; in test [7], 2.32 nM; on Mu-type opioid receptor [8] it was 406 nM. In addition, the Ke in test [1] amounted to 668 nM; in test [2], 0.785 nM; in test [3] it was 4370 nM.

`Cc1cc(O)cc(C)c1C[C@H](C)C(=O)N[C@@H]1CSSC[C@H](C(N)=O)NC(=O)[C@H](Cc2ccc([N+](=O)[O-])cc2)NC(=O)CNC1=O`: the inhibitory constant (Ki) in test [6] was found to be 92.8 nM. The Ke in test [1] was determined as 1.48 nM; in test [2] it was 3.48 nM; in test [3], 6.41 nM.

Regarding `Cc1cc(O)cc(C)c1C[C@H](N)C(=O)N1CCC[C@H]1C(=O)N[C@@H](Cc1c[nH]c2ccccc12)C(=O)N[C@H](Cc1ccc2ccccc2c1)C(N)=O` [ANTANAL-1] (H-[Dmt]PW[d2Nal]-NH2), the inhibition constant Ki at Mu-type opioid receptor [4] worked out at 2.38 nM.

Take `Cc1cc(C(N)=O)cc(C)c1C[C@H](C)C(=O)N[C@H]1C(=O)NCC(=O)N[C@@H](Cc2ccc(F)cc2)C(=O)N[C@H](C(=O)N[C@@H](Cc2ccccc2)C(=O)O)C(C)(C)SSC1(C)C` (X1-[dPen]G[Phe(4-F)][Pen]F-OH; disulfide 1-4): the Ke came to 1170 nM in test [1], 0.326 nM in test [2] and 9980 nM in test [3].

For `Cc1cc(O)cc(C)c1C[C@H](N)C(=O)N(C)CC(=O)N[C@@H](Cc1ccccc1)C(=O)N[C@H](Cc1ccc2ccccc2c1)C(N)=O` (H-[Dmt][Sar]F[d2Nal]-NH2), the Ke in test [1] stood at 2.34 nM; in test [2], 305 nM.

For the compound `CC[C@H](C)[C@H](NC(=O)[C@H](CCCNC(=N)N)NC(=O)[C@H](CCCNC(=N)N)NC(=O)[C@H](CC(C)C)NC(=O)[C@H](Cc1ccccc1)NC(=O)CNC(=O)CNC(=O)[C@@H](C)Cc1c(C)cc(C(N)=O)cc1C)C(=O)N[C@@H](CCCNC(=N)N)C(=O)N1CCC[C@H]1C(=O)N[C@@H](CCCCN)C(N)=O`, the Ki in test [6] is 26 nM; in test [7], 27.2 nM; at Mu-type opioid receptor [8], 29.6 nM. The Ke in test [1] was determined as 401 nM; in test [2] it was 843 nM; in test [3], 5.96 nM.

In general, IC50 refers to the point on the concentration scale where inhibition reaches its midpoint. Usually Ki stands for a measure of affinity in units of concentration, obtained from inhibition or displacement.
